Measurements taken from ChEMBL document CHEMBL1154735, “A strategy to minimize reactive metabolite formation: discovery of (S)-4-(1-cyclopropyl-2-methoxyethyl)-6-[6-(difluoromethoxy)-2,5-dimethylpyridin-3-ylamino]-5-oxo-4,5-dihydropyrazine-2-carbonitrile as a potent, orally bioavailable corticotropin-releasing factor-1 receptor antagonist” (J Med Chem, 2009).
Values after ≈ are worked out from the molar mass of the structure shown. Active and inactive are the calls of the source. The rule behind the calls is not given here.

What was measured:
[1] = biological target: T1, Corticotropin-releasing factor receptor 1 (Rattus norvegicus, UniProt P35353); assay: Displacement of [125I]Tyr-o-CRF from CRF1 receptor in rat frontal cortex homogenate by binding titration assay; type: tissue-based
T1 sequence (P35353 whole entry): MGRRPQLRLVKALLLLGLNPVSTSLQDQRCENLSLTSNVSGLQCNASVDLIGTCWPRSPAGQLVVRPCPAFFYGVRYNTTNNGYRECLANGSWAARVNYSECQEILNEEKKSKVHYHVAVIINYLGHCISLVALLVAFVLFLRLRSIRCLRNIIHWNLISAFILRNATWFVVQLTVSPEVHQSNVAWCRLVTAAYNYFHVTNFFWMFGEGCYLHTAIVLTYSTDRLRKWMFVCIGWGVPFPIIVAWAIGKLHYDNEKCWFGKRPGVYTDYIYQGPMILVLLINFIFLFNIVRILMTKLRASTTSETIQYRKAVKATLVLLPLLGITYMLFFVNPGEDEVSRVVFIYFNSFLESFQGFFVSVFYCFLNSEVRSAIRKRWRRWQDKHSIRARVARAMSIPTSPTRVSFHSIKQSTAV

[2] = Metabolic stability in human liver microsomes assessed as compound remaining at 3 uM after 10 mins by HPLC/UV/MS analysis; type: ADME, Microsome; details: read-out: Stability
[3] = Metabolic stability in rat liver microsomes assessed as compound remaining at 3 uM after 10 mins by HPLC/UV/MS analysis; type: ADME, Microsome; details: read-out: Stability
How it was run: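 Pooled human or rat liver microsomes (1 mg/mL protein) with 3 μM compound and 1.3 mM NADPH in 100 mM sodium phosphate pH 7.4 at 37 °C; final 0.015% DMSO, 0.985% acetonitrile; stopped at 0 and 10 min, percent remaining by LC/MS/MS.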

[4] = Clearance in Sprague-Dawley rat at 2 mg/kg, iv after 0.17 to 24 hrs by LC/MS/MS analysis; type: ADME, organism-based; set-up: dose 2 mg/kg, route intravenous; details: in vivo
[5] = Volume of distribution at steady state in Sprague-Dawley rat at 2 mg/kg, iv after 0.17 to 24 hrs by LC/MS/MS analysis; type: ADME, organism-based; set-up: dose 2 mg/kg, route intravenous; details: in vivo, read-out: Vdss
How it was run: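 Sprague–Dawley rats (n = 3) dosed 2 mg/kg iv in PEG:ethanol 90:10 (v/v) at 1 mL/kg. Plasma stored at –20 °C and quantified by LC/MS/MS after acetonitrile precipitation with internal standard.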

[6] = Half life in Sprague-Dawley rat at 2 mg/kg, iv by LC/MS/MS analysis; type: ADME, organism-based; set-up: dose 2 mg/kg, route intravenous; details: in vivo
[7] = AUC in Sprague-Dawley rat at 10 mg/kg, po dosed as aqueous suspension of Labrafil M 1944CS/DMAC/polysorbate 80, 85:10:5 (v/v) after 0.25 to 24 hrs by LC/MS/MS analysis; type: ADME, organism-based; set-up: time 0.25-24 hr, dose 10 mg/kg, route oral; details: plasma
[8] = Cmax in Sprague-Dawley rat at 10 mg/kg, po dosed as aqueous suspension of Labrafil M 1944CS/DMAC/polysorbate 80, 85:10:5 (v/v) after 2 to 4 hrs by LC/MS/MS analysis; type: ADME, organism-based; set-up: dose 10 mg/kg, route oral; details: in vivo
[9] = Oral bioavailability in Sprague-Dawley rat at 10 mg/kg dosed as aqueous suspension of Labrafil M 1944CS/DMAC/polysorbate 80, 85:10:5 (v/v) after 0.25 to 24 hrs by LC/MS/MS analysis; type: ADME, organism-based; details: in vivo
[10] = Fraction unbound in human serum after 3 to 7 hrs by equilibrium dialysis; type: ADME, cell-free
How it was run: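 Human serum spiked with compound, equilibrium-dialysed against isotonic phosphate buffer for 3 or 7 h (depending on system) at 37 °C; both sides measured by LC/MS/MS, unbound fraction as buffer/serum concentration ratio.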

Rattus norvegicus [11] = assay: Ex vivo receptor occupancy of CRF1 receptor in Sprague-Dawley rat brain parietal assessed as inhibition of [125I]sauvagine binding at 10 mg/kg, po after 90 mins by autoradiography; type: functional; details: 1.5 h
Rattus norvegicus [12] = assay: Anxiolytic activity in Sprague-Dawley rat assessed as decrease in exit latency at 10 mg/kg, po after 60 mins by defensive withdrawal test; type: functional, organism-based; set-up: dose 10 mg/kg
[13] = AUC in Sprague-Dawley rat at 10 mg/kg, po dosed as aqueous suspension of 1% polysorbate 80 in 0.5% methylcellulose after 0.25 to 24 hrs by LC/MS/MS analysis; type: ADME, organism-based; set-up: time upper 24 hr, time lower 0.25 hr, dose 10 mg/kg, route oral; details: in vivo
[14] = Cmax in Sprague-Dawley rat at 10 mg/kg, po dosed as aqueous suspension of 1% polysorbate 80 in 0.5% methylcellulose after 2 to 4 hrs by LC/MS/MS analysis; type: ADME, organism-based; set-up: dose 10 mg/kg, route oral; details: in vivo
[15] = Oral bioavailability in Sprague-Dawley rat at 10 mg/kg dosed as aqueous suspension of 1% polysorbate 80 in 0.5% methylcellulose after 0.25 to 24 hrs by LC/MS/MS analysis; type: ADME, organism-based; details: in vivo
[16] = Octanol-water partition coefficient, log D at pH 7.4; type: physicochemical
How it was run: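 Partitioning between octanol and water at pH 7.4.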

[17] = Aqueous solubility at pH 6.5; type: physicochemical
[18] = Aqueous solubility at pH 1; type: physicochemical
[19] = Dissociation constant, pKa by spectrophotometric titration method; type: physicochemical
How it was run: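 Spectrophotometric titration over pH 2–11 in varying acetonitrile/water mixtures, extrapolated to 0% cosolvent.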

[20] = Metabolic stability in NADPH-fortified human liver microsomes assessed as parent compound remaining at 10 uM after 30 mins by HPLC/UV/MS analysis; type: ADME, Microsome; details: read-out: Stability
How it was run: (§1)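 Pooled rat or human liver microsomes 1 mg/mL, 10 μM substrate, 100 mM potassium phosphate pH 7.4, 37 °C, started with NADPH-regenerating system (1.3 mM NADP+, 3.3 mM glucose-6-phosphate, 3.3 mM MgCl2, 0.5 U/mL G6PDH); GSH 5 mM in trapping runs. Sampled 0 and 30 min, acetonitrile quench; abundance as UV peak area (330–340 nm) fraction of all drug-related components by HPLC/UV/MS.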

Liver microsomes [21] = assay: Metabolic stability in NADPH-fortified human liver microsomes assessed as pyrazinone oxidation metabolite formation at 10 uM after 30 mins by HPLC/UV/MS analysis; type: ADME, Microsome; details: 0.5 h; how it was run: as §1
Liver microsomes [22] = assay: Metabolic stability in NADPH-fortified human liver microsomes assessed as GSH adduct formation at 10 uM after 30 mins by HPLC/UV/MS analysis; type: ADME, Microsome; details: 0.5 h; how it was run: as §1
[23] = Metabolic stability in NADPH-fortified rat liver microsomes assessed as parent compound remaining at 10 uM after 30 mins by HPLC/UV/MS analysis; type: ADME, Microsome; details: read-out: Stability; how it was run: as §1
Liver microsomes [24] = assay: Metabolic stability in NADPH-fortified rat liver microsomes assessed as pyrazinone oxidation metabolite formation at 10 uM after 30 mins by HPLC/UV/MS analysis; type: ADME, Microsome; details: 0.5 h; how it was run: as §1
Liver microsomes [25] = assay: Metabolic stability in NADPH-fortified rat liver microsomes assessed as GSH adduct formation at 10 uM after 30 mins by HPLC/UV/MS analysis; type: ADME, Microsome; details: 0.5 h; how it was run: as §1

| Compound | IC50 [1] [nM] | remaining at 10 min, 3 µM [2] [%] | remaining at 10 min, 3 µM [3] [%] | clearance [4] [mL/min/kg] | Vd [5] [L/kg] | half-life [6] [h] | AUC [7] [µM·h] | Cmax [8] [nM] | bioavailability [9] [%] | fraction unbound [10] | AUC [13] [µM·h] | Cmax [14] [nM] | bioavailability [15] [%] | further results |
| --- | --- | --- | --- | --- | --- | --- | --- | --- | --- | --- | --- | --- | --- | --- |
| COc1nc(C)c(Nc2nc(C#N)cn([C@H](C)C3CC3)c2=O)cc1C | 10 | 99 | 72 |  |  |  |  |  |  |  |  |  |  |  |
| CC[C@H](C1CC1)n1cc(Cl)nc(Nc2cc(C)c(OC(F)F)nc2C)c1=O | 0.21 | 100 | 56 |  |  |  |  |  |  |  |  |  |  |  |
| COC[C@@H](C1CC1)n1cc(Cl)nc(Nc2cc(C)c(OC)nc2C)c1=O | 1.1 | 40 | 13 |  |  |  |  |  |  |  |  |  |  |  |
| COC[C@@H](C1CC1)n1cc(Cl)nc(Nc2cc(C)c(OC(F)F)nc2C)c1=O | 0.5 | 84 | 46 | 31 | 42 | 16 | 4.7 | 440 | 48 | 0.008 |  |  |  |  |
| Cc1cc(Nc2nc(Cl)cn([C@H](C)C3CC3)c2=O)c(C)nc1OC(F)F | 0.3 | 100 | 86 |  |  |  |  |  |  |  |  |  |  |  |
| COCC(COC)Nc1nc(C)nc2c(-c3ccc(Cl)cc3Cl)c(C)nn12 |  |  |  |  |  |  |  |  |  |  |  |  |  | inhibition in vivo at 10 mg/kg (Rattus norvegicus [11]): 89%; Activity (Rattus norvegicus [12]): Active |
| CC[C@H](C1CC1)n1cc(C#N)nc(Nc2cc(C)c(OC)nc2C)c1=O | 1.7 | 81 | 38 | 53 | 11 | 9 | 3 | 590 | 33 | 0.019 | 0.24 | 50 | 3 | logD [16]: 4.1; solubility [17]: 1 µg/mL (≈ 2.83 µM); solubility [18]: 23 µg/mL (≈ 65.1 µM); pKa [19]: < 2 |
| Cc1cc(Nc2nc(C#N)cn([C@H](C)C3CC3)c2=O)c(C)nc1OC(F)F | 0.82 | 100 | 89 | 36 | 11 | 7.2 | 9.9 | 1400 | 82 | 0.016 | 4.6 | 560 | 38 | remaining at 0.5 h, 10 µM [20]: 88%; Activity (Liver microsomes [21]): < 1%; Activity (Liver microsomes [22]): 7%; remaining at 0.5 h, 10 µM [23]: 80%; Activity (Liver microsomes [24]): < 1%; Activity (Liver microsomes [25]): 8% |
| COC[C@H](C1CC1)n1cc(Cl)nc(Nc2cc(C)c(OC(F)F)nc2C)c1=O | 0.24 |  | 69 | 36 | 15 | 9.2 | 9 | 1300 | 86 | 0.008 | 7 | 770 | 66 | remaining at 0.5 h, 10 µM [20]: 75%; Activity (Liver microsomes [21]): 1%; Activity (Liver microsomes [22]): 5%; remaining at 0.5 h, 10 µM [23]: 42%; Activity (Liver microsomes [24]): 1%; Activity (Liver microsomes [25]): 3% |
